Source: ChEMBL document CHEMBL2021927, “Synthesis and evaluation of the cytotoxicities of tetraindoles: observation that the 5-hydroxy tetraindole (SK228) induces G₂ arrest and apoptosis in human breast cancer cells” (J Med Chem, 2012)
Calls of active or inactive are those of the source. No cut-off for these calls is given here.

Assays:
MDA-MB-231 [1] = assay: Increase in cdc2 phosphorylation at Tyr15 expression in human MDA-MB-231 cells after 48 hrs by Western blot analysis; type: functional, cell-based
Method in brief: (§1)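 MDA-MB-231 cells treated with 0.2, 0.4 or 0.8 μM for 24 and 48 h. Attached and floating cells were lysed in RIPA-type buffer with protease inhibitors, and protein was quantified by BCA. Equal protein was run on 10%/15% SDS-PAGE and transferred to nitrocellulose. Blots were probed 1 h at room temperature for phospho-cdc2, cyclin B1, caspase-3, bak/bcl-2 or actin loading control, with HRP secondary and ECL detection.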

SW48 [2] = assay: Growth inhibition of human SW48 cells after 48 hrs by MTT assay; type: functional, cell-based; settings: SW48, 48 h
A549 [3] = assay: Selectivity ratio of IC50 for human MT10 cells to IC50 for human A549 cells
Method in brief: (§2)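 Ratio of the IC50 in normal M10 cells to the IC50 in each cancer line. […] The paper reports the fold difference as the normal-cell to tumour-cell IC50 ratio.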

SW48 [4] = assay: Selectivity ratio of IC50 for human MT10 cells to IC50 for human SW48 cells; method in brief: as §2
MCF7 [5] = assay: Growth inhibition of human MCF7 cells after 48 hrs by MTT assay; type: functional, cell-based; settings: MCF7, 48 h
MDA-MB-231 [6] = assay: Cell cycle arrest in human MDA-MB-231 cells at accumulation at subG1 phase at 0.8 uM after 24 hrs by propidium iodide staining-based flow cytometric analysis (reference value: 2%); type: functional
Detroit 551 = assay: Selectivity ratio of IC50 for human Detroit 551 cells to IC50 for human A549 cells
MDA-MB-231 [7] = assay: Cell cycle arrest in human MDA-MB-231 cells at accumulation at S phase at 0.8 uM after 24 hrs by propidium iodide staining-based flow cytometric analysis (reference value: 20%); type: functional
MDA-MB-231 [8] = assay: Induction of apoptosis in human MDA-MB-231 cells assessed as bak protein level after 24 hrs by Western blot analysis; type: functional, cell-based; method in brief: as §1
MDA-MB-231 [9] = assay: Ratio of IC50 for cyclic tetramer to compound for human MDA-MB-231 cells after 48 hrs by MTT assay; type: functional
MCF7 [10] = assay: Selectivity ratio of IC50 for human Detroit 551 cells to IC50 for human MCF7 cells
[11] = Growth inhibition of human M10 cells after 48 hrs by MTT assay; type: cell-based; settings: M10, 48 h
SW480 = assay: Growth inhibition of human SW480 cells after 48 hrs by MTT assay; type: functional, cell-based; settings: SW480, 48 h
MDA-MB-468 = assay: Growth inhibition of human MDA-MB-468 cells after 48 hrs by MTT assay; type: functional, cell-based; settings: MDA-MB-468, 48 h
MDA-MB-231 [12] = assay: Selectivity ratio of IC50 for human Detroit 551 cells to IC50 for human MDA-MB-231 cells
MDA-MB-231 [13] = assay: Increase in cyclin B1 expression in human MDA-MB-231 cells after 48 hrs by Western blot analysis; type: functional, cell-based; method in brief: as §1
A549 [14] = assay: Growth inhibition of human A549 cells after 48 hrs by MTT assay; type: functional, cell-based; settings: A549, 48 h
MDA-MB-361 = assay: Selectivity ratio of IC50 for human Detroit 551 cells to IC50 for human MDA-MB-361 cells
MDA-MB-231 [15] = assay: Cell cycle arrest in human MDA-MB-231 cells at accumulation at S phase at 0.8 uM after 48 hrs by propidium iodide staining-based flow cytometric analysis (reference value: 20%); type: functional
SW-620 = assay: Growth inhibition of human SW620 cells after 48 hrs by MTT assay; type: functional, cell-based; settings: SW-620, 48 h
[16] = Selectivity ratio of IC50 for human MT10 cells to IC50 for human U87MG cells; type: ADME, cell-based, U-87MG ATCC; settings: MT10 cells and U87MG cells, read-out: Ratio IC50; method in brief: as §2

IC50 (SW48 [2]): 880 nM
IC50 (MCF7 [5]): 880 nM
IC50 (SW480): 370 nM
IC50 (MDA-MB-468): 830 nM
IC50 (A549 [14]): 2890 nM
IC50 (SW-620): 980 nM
SMILES: Oc1ccc2[nH]cc(C(c3ccc(C(c4c[nH]c5ccc(O)cc45)c4c[nH]c5ccc(O)cc45)cc3)c3c[nH]c4ccc(O)cc34)c2c1
Activity (MDA-MB-231 [1]): Dose-dependent effect
Ratio IC50 (A549 [3]): 2
Ratio IC50 (SW48 [4]): 6.6
Activity (MDA-MB-231 [6]): 6%
Ratio IC50 (Detroit 551): > 6.9
Activity (MDA-MB-231 [7]): 23%
Activity (MDA-MB-231 [8]): Active
Ratio IC50 (MDA-MB-231 [9]): 2
Ratio IC50 (MCF7 [10]): > 22.7
IC50 [11]: 5810 nM
Ratio IC50 (MDA-MB-231 [12]): > 44
Activity (MDA-MB-231 [13]): Dose-dependent effect
Ratio IC50 (MDA-MB-361): > 9.7
Activity (MDA-MB-231 [15]): 20%
selectivity ratio [16]: 2
